Structures are written as SMILES. Activity calls are given as the source filed them. The rule behind the calls is not given here. Some results are limits rather than exact numbers.

Target in one data set: not listed separately
The data set is described as follows: Displacement of [125I]DMIC from amyloid beta 1-42 aggregates.
Settings: not given
Also noted: species or system Homo sapiens.
As for `CN(C)c1ccc(/C=C/C(=O)c2ccc(I)s2)s1`, the affinity, expressed as Ki, was 137 nM.

In turn, `CN(C)c1ccc(/C=C/C(=O)c2ccc(I)cc2)s1` showed an inhibitory constant (Ki) of 113 nM.

Molecule `CNc1ccc(C(=O)/C=C/c2ccc(Br)s2)cc1` had an inhibitory constant (Ki) of 198 nM.

In turn, `CN(C)c1ccc(C(=O)/C=C/c2ccc(Br)s2)cc1` registered an inhibition constant Ki of 106 nM.

With `CN(C)c1ccc(/C=C/C(=O)c2ccc(I)cc2)o1`, the inhibitory constant (Ki) worked out at 1130 nM.

`Nc1ccc(/C=C/C(=O)c2ccc(I)s2)cc1` returned a Ki of 121 nM.

Consider `CN(C)c1ccc(/C=C/C(=O)c2ccc(Br)o2)o1`, for which the Ki was greater than 10000 nM.

Take `CNc1ccc(/C=C/C(=O)c2ccc(I)s2)cc1`: the Ki stood at 14.1 nM.

On to `CN(C)c1ccc(C(=O)/C=C/c2ccc(I)cc2)cc1`, for which the Ki is 13.3 nM.

With `Cc1ccc2c(c1)sc(-c1ccc(N(C)C)cc1)[n+]2C` [THIOFLAVIN T], the Ki was greater than 10000 nM.

`O=C(/C=C/c1nccs1)c1ccc(I)cc1` displayed an inhibition constant Ki greater than 10000 nM.

`Nc1c(/N=N/c2ccc(-c3ccc(/N=N/c4cc(S(=O)(=O)O)c5ccccc5c4N)cc3)cc2)cc(S(=O)(=O)O)c2ccccc12` [CONGO RED] gave a Ki greater than 10000 nM.

In the case of `O=C(/C=C/c1ccccc1)c1ccc(I)cc1`, affinity was put at a Ki of 151 nM.

For the molecule `CN(C)c1ccc(/C=C/C(=O)c2ccc(I)s2)o1`, the affinity corresponds to a Ki of 1610 nM.

The molecule `CN(C)c1ccc(/C=C/C(=O)c2ccc(Br)o2)cc1` returned a Ki of 126 nM.

`CN(C)c1ccc(/C=C/C(=O)c2ccc(Br)o2)s1` gave a Ki of 2650 nM.

Turning to `O=C(/C=C/c1ccoc1)c1ccc(I)cc1`, the Ki came to 125 nM.

`Nc1ccc(C(=O)/C=C/c2ccc(Br)s2)cc1` displayed an inhibitory constant (Ki) of 476 nM.

Turning to `O=C(/C=C/c1ncc[nH]1)c1ccc(I)cc1`, the affinity, expressed as Ki, was 797 nM.

In turn, `CN(C)c1ccc(/C=C/C(=O)c2ccc(I)s2)cc1` yielded an inhibition constant (Ki) of 3.9 nM.

Molecule `Nc1ccc(C(=O)/C=C/c2ccc(I)cc2)cc1` had a Ki of 248 nM.

Molecule `O=C(/C=C/c1ccsc1)c1ccc(I)cc1` returned a Ki of 93 nM.

Molecule `O=C(/C=C/c1cccs1)c1ccc(I)cc1` yielded an inhibitory constant (Ki) of 102 nM.

The molecule `CNc1ccc(C(=O)/C=C/c2ccc(I)cc2)cc1` showed a Ki of 23.9 nM.

In turn, `O=C(/C=C/c1ccco1)c1ccc(I)cc1` returned a Ki of 908 nM.

The species named for another data set is Mus musculus. Description: Binding affinity for beta amyloid plaques in Alzheimer's mouse model brain.
Settings: not given
In short, it runs like this:
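Paraffin sections, 5 µm, of formaldehyde-fixed Alzheimer's model mouse brain. Deparaffinised, held in PBS 30 min, stained with compound at 100 µM in 50% ethanol, washed in PBS 15 min, then mounted. Fluorescence read by confocal microscopy at 458 excitation and 540–580 emission. Serial sections immunostained for β-amyloid with DAB.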
As to `CN(C)c1ccc(/C=C/C(=O)c2ccc(I)s2)cc1`, the outcome was Active.

In the next data set the test system is Brain. The data set is described as follows: Biodistribution in ddY mouse brain at 4.2 to 6.3 kBq, iv after 2 mins. The following applies: in vivo. The data set is classed as ADME, organism-based. In short, it runs like this: (§1)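 [125I]-labelled ligand in saline with 10% ethanol, given by tail-vein injection to normal ddY mice (5 weeks old, 23–25 g). Mice killed at set times post-injection. Organs removed and weighed, radioactivity gamma-counted, expressed as % injected dose per gram. Mean (SD) of five mice per time point.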
In turn, `CN(C)c1ccc(/C=C/C(=O)c2ccc([125I])s2)cc1` registered a Drug uptake of 2.46 % ID/g.

For another data set, the system named is Brain. Description: Biodistribution in ddY mouse brain at 4.2 to 6.3 kBq, iv after 10 mins. Format: ADME, organism-based. Conditions: in vivo. The procedure, abridged: as §1
In turn, `CN(C)c1ccc(/C=C/C(=O)c2ccc([125I])s2)cc1` displayed a Drug uptake of 0.75 % ID/g.

The subject of the next data set is Brain. The data set is described as follows: Biodistribution in ddY mouse brain at 4.2 to 6.3 kBq, iv after 30 mins. Format: ADME, organism-based. The following applies: in vivo, 0.5 h. The procedure, abridged: as §1
`CN(C)c1ccc(/C=C/C(=O)c2ccc([125I])s2)cc1` gave a Drug uptake of 0.31 % ID/g.

Another data set concerns Brain. The data set is described as follows: Biodistribution in ddY mouse brain at 4.2 to 6.3 kBq, iv after 60 mins. The data set is classed as ADME, organism-based. Conditions: in vivo, 1 h. In short, it runs like this: as §1
As for `CN(C)c1ccc(/C=C/C(=O)c2ccc([125I])s2)cc1`, the Drug uptake came to 0.21 % ID/g.

(Values after ChEMBL document CHEMBL1149675, “Structure-activity relationship of chalcones and related derivatives as ligands for detecting of beta-amyloid plaques in the brain” (Bioorg Med Chem, 2007).)
